Reference: ChEMBL document CHEMBL2086225, “Demethylwedelolactone derivatives inhibit invasive growth in vitro and lung metastasis of MDA-MB-231 breast cancer cells in nude mice” (Eur J Med Chem, 2012)
Calls of active or inactive are those of the source.

Experiments:
MDA-MB-231 [1] = assay: Upregulation of TIMP2 expression in human MDA-MB-231 cells at 1.1 to 3.6 uM after 12 hrs by Western blot analysis; type: functional, cell-based
MDA-MB-231 [2] = assay: Antiinvasive activity against human MDA-MB-231 cells pretreated for 12 hrs followed by compound-wash out measured after 12 hrs by Boyden chamber assay; type: functional, cell-based
Method in brief: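 Cells pretreated 12 h, resuspended in serum-free medium (2 × 10^5 cells/ml) in upper chamber coated with Matrigel diluted 1:25; 10% FBS medium below. After 12 h, non-invaded cells removed; invaded cells methanol-fixed, Giemsa-stained, counted at 200× in 5 random fields per replicate (n = 4), averaged.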

[3] = target: T1, NF-kappa-B inhibitor alpha (Homo sapiens) (UniProt P25963); assay: Inhibition of IkappaBalpha phosphorylation in human MDA-MB-231 cells after 12 hrs by Western blot analysis; type: cell-based
T1 sequence (whole entry): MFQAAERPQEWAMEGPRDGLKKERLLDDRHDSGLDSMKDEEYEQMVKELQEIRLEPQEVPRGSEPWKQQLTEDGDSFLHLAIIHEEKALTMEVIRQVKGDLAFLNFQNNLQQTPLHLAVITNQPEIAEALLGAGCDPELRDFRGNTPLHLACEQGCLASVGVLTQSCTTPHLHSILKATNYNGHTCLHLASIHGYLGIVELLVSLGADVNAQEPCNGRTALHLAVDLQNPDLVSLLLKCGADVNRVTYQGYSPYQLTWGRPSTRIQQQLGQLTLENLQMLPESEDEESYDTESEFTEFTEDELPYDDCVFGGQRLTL
Method in brief: (§1)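 For the time course, cells exposed to 20 µM for various times; for dose response, 5, 10 or 20 µM for 12 h. Lysates immunoblotted with phospho-IκB-α and total IκB-α antibodies, HRP secondary, chemiluminescence detection, densitometry.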

[4] = target: Matrix metalloproteinase-9 (Homo sapiens) (UniProt P14780); assay: Inhibition of MMP9 in human MDA-MB-231 cells at 20 uM up to 12 hrs by gelatin-zymogrphy; type: cell-based
Method in brief: (§2)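 Cells seeded at 4 × 10^5 cells/ml overnight, exposed to 20 µM for 0–12 h. Conditioned media run on 8% SDS-PAGE containing 0.1% gelatin (150 V, 3 h), SDS removed with 2% Triton X-100 washes, gels incubated in 10 mM CaCl2, 40 mM Tris-HCl pH 8.0 for 16 h at 37 °C, Coomassie-stained.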

MDA-MB-231 [5] = assay: Antiinvasive activity against human MDA-MB-231 cells xenografted in athymic nude BALB/c mouse assessed as decrease in lung weight at 5 and 20 mg/kg, ip administered 3 times per week starting 1 week prior to xenografting measured after 5 weeks relative to control; type: functional, organism-based; parameters: dose 20 mg/kg
Method in brief: (§3)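 Female six-week-old BALB/c-nu mice (n = 6/group) dosed i.p. 3 times/week for 5 weeks (100 µl vehicle, or PBS). After 1 week, 1 × 10^6 cells injected into tail vein. Mice euthanized 4 weeks post-injection; lungs photographed, weighed, and H&E/hematoxylin sections examined for tumor cells. Means ± SD; one-way ANOVA with Dunnett's test.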

SK-HEP1 = assay: Antiinvasive activity against human SKHEP1 cells; type: functional, cell-based
MDA-MB-231 [6] = assay: Antimetastatic activity against human MDA-MB-231 cells assessed as inhibition of wound closure activity up to 20 uM at 12 hrs by scratch motility assay; type: functional, cell-based
MDA-MB-231 [7] = assay: Downregulation of MMP2 expression in human MDA-MB-231 cells at 5 to 20 uM after 12 hrs by Western blot analysis; type: functional, cell-based
Method in brief: (§4)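 Cells exposed to 5, 10 or 20 µM for 12 h; lysed in RIPA buffer (pH 7.5) with protease/phosphatase inhibitors. 50–100 µg protein run on SDS-PAGE, transferred to nitrocellulose, probed with phospho-specific and total antibodies (β-actin loading control), HRP secondary, ECL detection, densitometry.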

[8] = target: 72 kDa type IV collagenase (Homo sapiens) (UniProt P08253); assay: Inhibition of MMP2 in human MDA-MB-231 cells at 20 uM up to 12 hrs by gelatin-zymogrphy; type: cell-based; method in brief: as §2
MDA-MB-231 [9] = assay: Upregulation of TIMP1 expression in human MDA-MB-231 cells at 0.2 to 0.8 uM after 12 hrs by Western blot analysis; type: functional, cell-based
MDA-MB-231 [10] = assay: Downregulation of MMP9 expression in human MDA-MB-231 cells at 0.1 to 0.9 uM after 12 hrs by Western blot analysis; type: functional, cell-based
MDA-MB-231 [11] = assay: Antiinvasive activity against human MDA-MB-231 cells xenografted in athymic nude BALB/c mouse assessed as decrease in lung size at 5 and 20 mg/kg, ip administered 3 times per week starting 1 week prior to xenografting measured after 5 weeks relative to control; type: functional, organism-based; parameters: dose 20 mg/kg; method in brief: as §3
[12] = target: Focal adhesion kinase 1 (Homo sapiens) (UniProt Q05397); assay: Inhibition of FAK phosphorylation in human MDA-MB-231 cells after 12 hrs by Western blot analysis; type: cell-based
Method in brief: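 Cells exposed 0–20 µM for 12 h; lysates in RIPA buffer immunoblotted with phospho-FAK, total FAK and β-actin antibodies; HRP secondary, chemiluminescence, densitometry.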

MDA-MB-231 [13] = assay: Antiinvasive activity against human MDA-MB-231 cells xenografted in athymic nude BALB/c mouse assessed as decrease in lung metastasis at 5 and 20 mg/kg, ip administered 3 times per week starting 1 week prior to xenografting measured after 5 weeks by hematoxylin-staining relative to control; type: functional, organism-based; parameters: dose 20 mg/kg; method in brief: as §3
MDA-MB-231 [14] = assay: Antiinvasive activity against human MDA-MB-231 cells assessed as F-actin reorganization at 20 uM incubated 24 hrs post-serum starvation measured after 12 hrs by TRITC-conjugated phalloidin staining method; type: functional, cell-based
Method in brief: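 Cells seeded, serum-starved (0.1%) overnight, then exposed for 12 h in DMEM with 10% FBS. Fixed in 4% paraformaldehyde 10 min, permeabilized with 0.1% Triton X-100 5 min, F-actin stained with TRITC-phalloidin (500 ng/ml) 1 h; imaged by fluorescence microscopy at 100×.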

[15] = target: Mitogen-activated protein kinase; ERK1/ERK2 (Homo sapiens) (UniProt P27361+P28482); assay: Inhibition of ERK 1/2 phosphorylation in human MDA-MB-231 cells at 5 to 20 uM after 12 hrs by Western blot analysis; type: cell-based; method in brief: as §4
MDA-MB-231 [16] = assay: Antimetastatic activity against human MDA-MB-231 cells assessed as inhibition of anchorage-independent colony formation after 21 days by inverted microscopy; type: functional, cell-based
Method in brief: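 Cells pretreated 0–20 µM for 24 h, then 5 × 10^3 cells suspended in 0.33% agarose with 10% FBS over 0.5% agarose base layer; grown at 37 °C, 5% CO2. Colonies counted after 21 days under inverted microscope at 40×; 3 independent experiments, means ± SD.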

[17] = target: T1, NF-kappa-B inhibitor alpha (Homo sapiens); assay: Inhibition of IkappaBalpha phosphorylation in human MDA-MB-231 cells at 5 to 20 uM after 3 to 24 hrs by Western blot analysis; type: cell-based; method in brief: as §1
MDA-MB-231 [18] = assay: Cytotoxicity against human MDA-MB-231 cells at 25 to 100 uM after 24 hrs by MTT assay; type: functional, cell-based
Method in brief: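 Cells seeded at 5 × 10^4/well, grown 24 h in complete medium, exposed 0–100 µM for 24 h (control 0.2% DMSO). Medium replaced, MTT added for 4 h, formazan dissolved in DMSO, absorbance read at 570 nm.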

[19] = target: T1, NF-kappa-B inhibitor alpha (Homo sapiens); assay: Inhibition of IkappaBalpha phosphorylation in human MDA-MB-231 cells at 5 to 20 uM after 12 to 24 hrs by Western blot analysis; type: cell-based
MDA-MB-231 [20] = assay: Downregulation of MMP9 expression in human MDA-MB-231 cells at 0.5 to 1 uM after 12 hrs by Western blot analysis; type: functional, cell-based
MDA-MB-231 [21] = assay: Upregulation of TIMP2 expression in human MDA-MB-231 cells at 1 to 3.5 uM after 12 hrs by Western blot analysis; type: functional, cell-based
MDA-MB-231 [22] = assay: Upregulation of TIMP1 expression in human MDA-MB-231 cells at 0.5 to 1 uM after 12 hrs by Western blot analysis; type: functional, cell-based
MDA-MB-231 [23] = assay: Downregulation of MMP9 in human MDA-MB-231 cells at 50 uM by Western blot analysis; type: functional, cell-based
MDA-MB-231 [24] = assay: Downregulation of MMP2 in human MDA-MB-231 cells at 50 uM by Western blot analysis; type: functional, cell-based
MDA-MB-231 [25] = assay: Downregulation of MMP2 in human MDA-MB-231 cells at 10 uM by Western blot analysis; type: functional, cell-based
Method in brief: (§5)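 MDA-MB-231 cells in DMEM with 10% FBS at 37 °C were treated for 12 h. Whole-cell lysates were made in RIPA buffer (pH 7.5) at 4 °C, then SDS-PAGE, nitrocellulose transfer, and immunoblotting for MMP-2 and MMP-9, with β-actin as loading control. Detection was by HRP secondary antibody and chemiluminescence. Relative band density was quantified by densitometry.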

MDA-MB-231 [26] = assay: Downregulation of MMP9 in human MDA-MB-231 cells at 10 uM by Western blot analysis; type: functional, cell-based; method in brief: as §5

Chain of Focal adhesion kinase 1 (Homo sapiens) (Q05397 2-1052 limits assumed): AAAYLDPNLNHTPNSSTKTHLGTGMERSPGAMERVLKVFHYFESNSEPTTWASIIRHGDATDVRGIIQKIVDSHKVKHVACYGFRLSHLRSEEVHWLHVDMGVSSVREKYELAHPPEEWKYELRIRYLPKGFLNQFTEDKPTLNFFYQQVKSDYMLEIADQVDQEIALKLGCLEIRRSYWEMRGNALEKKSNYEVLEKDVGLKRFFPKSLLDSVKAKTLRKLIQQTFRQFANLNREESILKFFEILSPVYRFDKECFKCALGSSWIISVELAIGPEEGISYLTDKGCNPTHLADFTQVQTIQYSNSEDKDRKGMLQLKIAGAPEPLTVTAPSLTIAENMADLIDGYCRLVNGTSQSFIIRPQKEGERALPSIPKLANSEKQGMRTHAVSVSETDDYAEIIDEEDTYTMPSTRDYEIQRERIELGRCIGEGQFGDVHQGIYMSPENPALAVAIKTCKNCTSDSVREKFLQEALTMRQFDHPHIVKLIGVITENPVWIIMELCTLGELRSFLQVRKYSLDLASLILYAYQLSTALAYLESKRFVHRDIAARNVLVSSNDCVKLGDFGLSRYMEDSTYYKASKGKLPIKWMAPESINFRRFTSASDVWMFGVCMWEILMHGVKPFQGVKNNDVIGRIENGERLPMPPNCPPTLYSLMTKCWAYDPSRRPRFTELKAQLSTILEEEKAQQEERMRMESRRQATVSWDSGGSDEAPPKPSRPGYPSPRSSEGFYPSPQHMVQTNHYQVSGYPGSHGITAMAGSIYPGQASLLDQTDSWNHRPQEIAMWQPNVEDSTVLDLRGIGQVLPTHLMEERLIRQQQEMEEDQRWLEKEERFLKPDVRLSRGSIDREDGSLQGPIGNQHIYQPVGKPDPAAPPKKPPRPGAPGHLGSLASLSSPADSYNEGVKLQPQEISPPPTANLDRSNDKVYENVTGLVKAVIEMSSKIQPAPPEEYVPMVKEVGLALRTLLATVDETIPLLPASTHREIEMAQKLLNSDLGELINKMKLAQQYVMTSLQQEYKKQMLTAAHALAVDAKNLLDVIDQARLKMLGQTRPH
Chain of Mitogen-activated protein kinase; ERK1/ERK2 (Homo sapiens) (P27361 whole entry, looked up): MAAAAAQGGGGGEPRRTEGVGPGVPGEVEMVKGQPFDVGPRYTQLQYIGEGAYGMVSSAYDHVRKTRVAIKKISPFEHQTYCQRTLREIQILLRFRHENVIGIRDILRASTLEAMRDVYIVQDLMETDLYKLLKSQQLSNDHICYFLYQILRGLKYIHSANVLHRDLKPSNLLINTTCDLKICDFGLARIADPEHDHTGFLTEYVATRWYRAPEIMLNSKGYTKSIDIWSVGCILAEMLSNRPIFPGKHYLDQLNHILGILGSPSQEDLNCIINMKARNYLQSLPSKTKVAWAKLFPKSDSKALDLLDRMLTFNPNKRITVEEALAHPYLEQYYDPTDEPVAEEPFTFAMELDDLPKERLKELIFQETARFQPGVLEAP
Chain of Mitogen-activated protein kinase; ERK1/ERK2 (Homo sapiens) (P28482 whole entry, looked up): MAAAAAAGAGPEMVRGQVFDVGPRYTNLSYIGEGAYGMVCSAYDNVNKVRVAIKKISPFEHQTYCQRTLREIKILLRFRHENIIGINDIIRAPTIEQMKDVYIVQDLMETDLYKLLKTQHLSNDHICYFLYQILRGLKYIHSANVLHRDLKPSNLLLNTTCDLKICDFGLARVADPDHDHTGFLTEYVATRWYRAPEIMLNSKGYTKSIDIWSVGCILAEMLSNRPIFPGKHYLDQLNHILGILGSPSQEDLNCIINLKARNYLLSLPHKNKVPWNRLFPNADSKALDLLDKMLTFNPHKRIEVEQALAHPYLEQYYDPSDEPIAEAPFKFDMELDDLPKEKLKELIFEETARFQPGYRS
Chain of 72 kDa type IV collagenase (Homo sapiens) (P08253 110-660 limits assumed): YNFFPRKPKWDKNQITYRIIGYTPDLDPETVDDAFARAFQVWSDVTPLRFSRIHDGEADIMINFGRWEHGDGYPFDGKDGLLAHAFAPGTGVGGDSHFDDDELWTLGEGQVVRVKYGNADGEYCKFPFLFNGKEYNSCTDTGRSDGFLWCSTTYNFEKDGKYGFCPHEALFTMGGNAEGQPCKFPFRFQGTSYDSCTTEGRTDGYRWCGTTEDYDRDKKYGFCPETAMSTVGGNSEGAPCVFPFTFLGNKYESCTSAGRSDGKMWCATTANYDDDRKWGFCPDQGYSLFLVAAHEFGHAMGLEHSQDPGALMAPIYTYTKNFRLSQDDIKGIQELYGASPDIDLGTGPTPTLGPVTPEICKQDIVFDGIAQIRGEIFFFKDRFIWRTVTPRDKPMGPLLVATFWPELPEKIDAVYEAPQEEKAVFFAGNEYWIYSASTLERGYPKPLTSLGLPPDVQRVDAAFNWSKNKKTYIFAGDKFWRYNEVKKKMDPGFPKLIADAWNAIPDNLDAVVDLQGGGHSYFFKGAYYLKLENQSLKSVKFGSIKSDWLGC
Chain of Matrix metalloproteinase-9 (Homo sapiens) (P14780 whole entry): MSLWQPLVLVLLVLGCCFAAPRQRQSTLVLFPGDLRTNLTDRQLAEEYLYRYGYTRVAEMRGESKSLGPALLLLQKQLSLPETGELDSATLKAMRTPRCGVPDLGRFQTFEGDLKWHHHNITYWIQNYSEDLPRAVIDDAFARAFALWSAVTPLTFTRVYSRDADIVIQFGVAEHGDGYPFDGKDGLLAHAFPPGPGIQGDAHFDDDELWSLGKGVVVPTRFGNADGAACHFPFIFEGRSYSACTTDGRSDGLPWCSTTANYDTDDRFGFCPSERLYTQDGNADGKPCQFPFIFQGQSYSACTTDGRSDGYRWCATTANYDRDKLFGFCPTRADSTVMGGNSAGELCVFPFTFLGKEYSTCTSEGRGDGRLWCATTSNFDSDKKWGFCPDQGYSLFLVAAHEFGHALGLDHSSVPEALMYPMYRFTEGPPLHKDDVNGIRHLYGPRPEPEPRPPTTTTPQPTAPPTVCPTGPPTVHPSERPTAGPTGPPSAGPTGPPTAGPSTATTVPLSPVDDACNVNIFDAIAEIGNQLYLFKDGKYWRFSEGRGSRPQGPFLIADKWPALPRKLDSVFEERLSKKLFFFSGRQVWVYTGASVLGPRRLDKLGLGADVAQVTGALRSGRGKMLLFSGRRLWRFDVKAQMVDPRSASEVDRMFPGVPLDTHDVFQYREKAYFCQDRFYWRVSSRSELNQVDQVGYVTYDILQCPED

O=c1oc2cc(O)cc(O)c2c2oc3cc(O)c(O)cc3c12
active: Activity (MDA-MB-231 [1]) | Activity (MDA-MB-231 [2]) Dose-dependent effect | inhibition [3] Dose-dependent effect | inhibition [4] | Activity (MDA-MB-231 [5]) | Activity (SK-HEP1) | inhibition (MDA-MB-231 [6]) | Activity (MDA-MB-231 [7]) | inhibition [8] | Activity (MDA-MB-231 [9]) | Activity (MDA-MB-231 [10]) | Activity (MDA-MB-231 [11]) | inhibition [12] Dose-dependent effect | Activity (MDA-MB-231 [13]) | Activity (MDA-MB-231 [14]) | inhibition [15] | inhibition (MDA-MB-231 [16]) Dose-dependent effect | inhibition [17] | Activity (MDA-MB-231 [18])

COc1cc(O)c2c(c1)oc(=O)c1c3cc(O)c(O)cc3oc21
active: Activity (MDA-MB-231 [2]) Dose-dependent effect | inhibition [3] Dose-dependent effect | Activity (SK-HEP1) | inhibition (MDA-MB-231 [6]) | Activity (MDA-MB-231 [7]) | inhibition [19] | Activity (MDA-MB-231 [20]) | inhibition [12] Dose-dependent effect | Activity (MDA-MB-231 [21]) | Activity (MDA-MB-231 [14]) | inhibition [15] | Activity (MDA-MB-231 [22]) | inhibition (MDA-MB-231 [16]) Dose-dependent effect | Activity (MDA-MB-231 [18])

COc1cccc(-c2cc(=O)c3ccccc3o2)c1N
active: Activity (MDA-MB-231 [23]) | Activity (MDA-MB-231 [24])

S=C(S)N1CCCC1
active: Activity (MDA-MB-231 [25]) | Activity (MDA-MB-231 [26])
